Results on three molecules are retold here after ChEMBL document CHEMBL2169744, “Discovery and optimization of potent and selective imidazopyridine and imidazopyridazine mTOR inhibitors” (Bioorg Med Chem Lett, 2012).

Data set [1] is described as follows: Plasma protein binding in rat at 5 mg/kg, po. Type of data set: ADME, organism-based. Set-up: dose 5 mg/kg, route oral. Particulars: read-out: PPB (converted).
Data set [2] concerns Rattus norvegicus. Description: (§1) AUC in rat at 0.5 mg/kg, iv. It is filed as ADME, organism-based, Plasma. Set-up: dose 0.5 mg/kg, route intravenous. As to conditions: in vivo.
A short description of data set [3]: Oral bioavailability in rat at 5 mg/kg. Type of data set: ADME, organism-based. As to conditions: in vivo. In a few lines: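 Rat oral PK at 5.0 mpk in 1% Tween 80, 2% HPMC, 97% H2O, pH 2.2 (methanesulfonic acid).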
Data set [4] is described as follows: Volume of distribution at steady state in rat at 0.5 mg/kg, iv. Type of data set: ADME, organism-based. Details: dose 0.5 mg/kg, route intravenous. Particulars: in vivo, read-out: Vdss.
A short description of data set [5]: Half life in rat at 0.5 mg/kg, iv. It is filed as ADME, organism-based. Set-up: dose 0.5 mg/kg, route intravenous. Particulars: in vivo.
In data set [6] the test system is Rattus norvegicus. Description: (§2) Clearance in rat at 0.5 mg/kg, iv. It is filed as ADME, organism-based. Set-up: dose 0.5 mg/kg, route intravenous. Particulars: in vivo.
Data set [7] can be described thus: Inhibition of mTORC1-mediated 4EBP1-phosphorylation in human U87 cells. It is filed as cell-based, U-87MG ATCC. As to conditions: Homo sapiens, U-87 MG; read-out: IC50.
Data set [8] has as its target Phosphatidylinositol 4,5-bisphosphate 3-kinase catalytic subunit alpha isoform (Homo sapiens, UniProt P42336). Description: Inhibition of PI3Kalpha by AlphaScreen assay.
In data set [9] the target is Serine/threonine-protein kinase mTOR (Homo sapiens, UniProt P42345). The experiment in a line: Inhibition of mTOR by LanthaScreen assay. On the technique in general: In TR-FRET formats the signal depends on donor and acceptor labels being close together.
The species entered for data set [10] is Rattus norvegicus. The experiment in a line: Unbound clearance in rat. Type of data set: ADME, organism-based. Particulars: in vivo.
Data set [11] in a line: as §1. As to conditions: plasma. It is filed as ADME, organism-based, Plasma. Details: dose 0.5 mg/kg, route intravenous.
A short description of data set [12]: as §2. Type of data set: ADME, organism-based. Details: dose 0.5 mg/kg, route intravenous. As to conditions: in vivo.
Data set [13] in a line: Solubility of the compound in simulated intestinal fluid. It is filed as physicochemical.
The nature of data set [14]: Oral bioavailability in rat at 2 mg/kg. It is filed as ADME, organism-based. As to conditions: in vivo.
Data set [15] is described as follows: Clearance in rat at 0.3 mg/kg, iv. Particulars: in vivo. Set-up: dose 0.3 mg/kg, route intravenous. It is filed as ADME, organism-based. In a few lines: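 Rat IV pharmacokinetics at 0.3 mpk, formulation 100% DMSO.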

Converted amounts (≈) assume the structure as drawn.

Chain of Phosphatidylinositol 4,5-bisphosphate 3-kinase catalytic subunit alpha isoform (P42336 whole entry, canonical isoform): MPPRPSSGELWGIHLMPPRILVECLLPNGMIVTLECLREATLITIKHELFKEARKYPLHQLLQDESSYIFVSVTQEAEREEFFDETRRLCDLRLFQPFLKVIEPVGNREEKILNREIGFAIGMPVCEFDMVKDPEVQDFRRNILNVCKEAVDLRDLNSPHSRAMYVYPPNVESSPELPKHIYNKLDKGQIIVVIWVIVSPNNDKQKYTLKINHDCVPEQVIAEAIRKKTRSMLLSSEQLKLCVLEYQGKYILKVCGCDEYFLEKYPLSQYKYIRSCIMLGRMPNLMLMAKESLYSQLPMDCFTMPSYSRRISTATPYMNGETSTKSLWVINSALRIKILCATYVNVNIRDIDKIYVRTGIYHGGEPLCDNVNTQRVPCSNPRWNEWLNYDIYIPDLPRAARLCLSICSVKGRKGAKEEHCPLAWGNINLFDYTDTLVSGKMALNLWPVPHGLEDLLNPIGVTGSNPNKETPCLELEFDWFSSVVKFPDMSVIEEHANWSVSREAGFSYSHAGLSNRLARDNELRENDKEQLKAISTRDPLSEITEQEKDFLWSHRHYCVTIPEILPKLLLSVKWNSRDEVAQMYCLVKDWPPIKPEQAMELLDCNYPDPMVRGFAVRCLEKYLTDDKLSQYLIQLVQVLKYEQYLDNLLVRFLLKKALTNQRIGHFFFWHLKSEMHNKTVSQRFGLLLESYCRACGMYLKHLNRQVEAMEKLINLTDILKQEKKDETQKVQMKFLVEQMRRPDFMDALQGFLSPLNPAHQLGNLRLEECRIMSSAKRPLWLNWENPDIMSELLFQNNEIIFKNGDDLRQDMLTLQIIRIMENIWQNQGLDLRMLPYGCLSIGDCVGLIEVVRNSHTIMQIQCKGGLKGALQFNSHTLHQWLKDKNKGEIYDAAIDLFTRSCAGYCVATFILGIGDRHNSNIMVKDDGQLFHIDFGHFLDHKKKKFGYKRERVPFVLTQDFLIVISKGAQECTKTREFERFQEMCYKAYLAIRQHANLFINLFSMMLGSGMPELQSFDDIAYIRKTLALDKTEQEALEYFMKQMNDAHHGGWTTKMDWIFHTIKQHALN

Turning to `CC(=O)Nc1cc(-c2c(Nc3ccn(C)n3)nc3ccc(-c4cccnc4C)cn23)nc(C)n1`, in data set [1], the fraction unbound was 0.025. In addition, the AUC with Rattus norvegicus [2] came out at 7.6 µM·h. In addition, the bioavailability in data set [3] worked out at 38%. Further, the Vd in data set [4] came out at 1.7 L/kg. In addition, the half-life in [5] was 168 min. The molecule further registered a CL in the data set with Rattus norvegicus [6] of 10 mL/min/kg. Further, the IC50 amounted to 230 nM in data set [7], 4290 nM in data set [8] and 15 nM in data set [9].

As to `Cc1nc(N)cc(-c2c(Nc3cc[nH]n3)nc3cccnn23)n1`, the fraction unbound in [1] was 0.088. Also, in the data set listed under Rattus norvegicus [10], the CL free was found to be 435 mL/min/kg. In data set [11], this molecule came in with an AUC of 1 µM·h. This molecule also registered a bioavailability in data set [3] of 100%. In addition, the Vd in [4] is 2 L/kg. Also, in [5], the half-life was 51 min. Also, in data set [12], the clearance is 38.3 mL/min/kg. The same molecule displayed a solubility in data set [13] of 150 µg/mL (≈ 488 µM). Further, the concentration for half-maximal inhibition (IC50) in [7] came out at 210 nM; in data set [8], 763 nM; in [9], 13 nM.

Consider `Cc1nc(N)cc(-c2c(Nc3cc[nH]n3)nc3ccccn23)n1`, for which the CL free in the data set listed under Rattus norvegicus [10] stood at 515 mL/min/kg. This molecule gave a bioavailability in [14] of 2%. The Vd in data set [4] turned out to be 1.2 L/kg. This molecule had a half-life in data set [5] of 15 min. The molecule also showed a clearance in data set [15] of 68.3 mL/min/kg. In data set [13], the solubility is 162 µg/mL (≈ 529 µM). The IC50 was found to be 507 nM in [7], 5840 nM in [8] and 65 nM in [9].

For orientation: AUC means the area under the concentration-time curve, a measure of exposure. Low readings indicate low exposure, high ones high exposure. One may read the bioavailability as the share of a dose that reaches the circulation, judged against a reference dose that is usually intravenous. Read a low bioavailability as little systemic uptake. A word on the half-life: it is the time in which the quantity being followed falls by half. High values mean slow loss, low ones fast loss. The IC50 is the concentration needed to halve the response being measured. The clearance is the volume of plasma or blood freed of the substance per unit of time. A higher clearance goes with a high capacity for elimination. What is called solubility is how much of the substance goes into solution per volume.
